SENP6 block: blocks the human protease SENP6; Q9GZR1; Recombinant SENP6 catalytic domain, aminoluciferin luminescence; inhibition, % at 10 µM; hit rate 1.8% among 330,000; AID 2599;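 active = inhibition above about 50% at the single tested dose, limit read from the data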;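 note: plate controls were DMSO wells with enzyme for no effect and DMSO wells lacking enzyme for full effect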
SENP8 block-1: SENP8 protease inhibition. Q96LD8. purified SENP8, Z-RLRGG-aminoluciferin cleavage, luminescence. inhibition, % at 10 µM. hit rate 1.2% among 330,000; in the data active = inhibition above about 50%
Target sequence (Q96LD8 whole entry, looked up): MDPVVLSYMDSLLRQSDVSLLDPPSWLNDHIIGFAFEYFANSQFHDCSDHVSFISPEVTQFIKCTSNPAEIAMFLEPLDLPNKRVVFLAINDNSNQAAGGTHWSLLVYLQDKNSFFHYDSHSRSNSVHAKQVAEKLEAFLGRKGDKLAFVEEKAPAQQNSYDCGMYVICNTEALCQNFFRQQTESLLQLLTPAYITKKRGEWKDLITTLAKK
Apaf-1 inh: blocks human Apaf-1 apoptosome activity. O14727. reconstituted apoptosome caspase-3 activity, DEVD-Rh110 fluorescence. hit rate 0.71% among 330,000. inhibition, % at 20 µM. AID 489030; active = inhibition of at least 40% at 20 µM;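 note: plate controls were DMSO wells for no effect and DEVD-CHO caspase inhibitor wells for full effect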
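System – cell-free apoptosome with Apaf-1, procaspase-3 and caspase-9 · Buffer or medium – pH 7.5 Hepes buffer with CHAPS, BSA, DTT · Also added – cytochrome c with DEVD-Rh110 · Times – 30 min compound preincubation, 50 min activation, room temperature · Technique – Rh110 fluorescence intensity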
UBC13 inh: inhibitors of human UBC13 polyubiquitin chain formation | P61088 | TR-FRET | inhibition, % at 20 µM | hit rate 0.47% among 330,000 | AID 485273; in the data active = inhibition above about 45%, passing the limit was not always enough
SENP7 block: blocks the human protease SENP7; recombinant SENP7, Z-RLRGG-aminoluciferin luminescence, 40 min; hit rate 1.5% among 330,000; inhibition, % at 5 µM;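 active = inhibition above about 50% at the single test dose, limit read from the data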;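 note: plate controls were DMSO with enzyme for no effect and no enzyme buffer wells for full effect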
SENP8 block-2: inhibitors of human SENP8 protease; Q96LD8; recombinant SENP8, Nedd8 substrate fluorescence; inhibition, % at 20 µM; hit rate 0.64% among 360,000; AID 602440; in the data active = inhibition mostly above about 40%, no sharp cut-off; inactive = mostly below about 27%
SENP8 confirm: confirmation of human SENP8 protease inhibitors | hit rate 40% among 6,200 | Recombinant SENP8, Z-RLRGG-aminoluciferin luminescence, 60 min | inhibition, % at 12.5 µM | shares compounds with SENP7 block;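 active = mean inhibition across replicates above about 50%, limit read from the data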
SENP6 confirm: human SENP6 inhibition, confirmed | hit rate 58% among 6,200 | shares compounds with SENP7 block | inhibition, % at 12.5 µM | AID 488915 | recombinant SENP6, Z-RLRGG-aminoluciferin luminescence
SENP7 confirm: human SENP7 inhibition, confirmed; shares compounds with SENP7 block; recombinant SENP7, Z-RLRGG-aminoluciferin luminescence, 40 min; inhibition, % at 12.5 µM; hit rate 69% among 6,200; AID 488917
Casp3 select: caspase-3 inhibition (SENP selectivity assay); shares compounds with SENP7 block; purified caspase-3, Z-DEVD-aminoluciferin luminescence, 60 min; inhibition, % at 12.5 µM; hit rate 60% among 6,200; AID 488918;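 active = mean inhibition above about 50%, limit read from the data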;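 note: plate controls were enzyme with DMSO for no effect and wells without caspase-3 for full effect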
Target sequence (P42574 28-227 limits assumed): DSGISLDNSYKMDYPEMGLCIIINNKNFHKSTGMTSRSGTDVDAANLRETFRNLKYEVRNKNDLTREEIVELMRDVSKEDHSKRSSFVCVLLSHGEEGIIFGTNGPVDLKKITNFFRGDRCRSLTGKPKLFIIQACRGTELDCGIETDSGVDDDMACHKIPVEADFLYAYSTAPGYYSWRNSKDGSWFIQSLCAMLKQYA
SENP luc ctr: counter-screen for SENP inhibitors: luminescence interference. inhibition, % at 12.5 µM. shares compounds with SENP7 block. AID 488919. hit rate 39% among 6,200. Pre-incubated SENP8/Z-RLRGG-aminoluciferin, luciferase luminescence interference;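 active = mean inhibition above about 50% when retested at one dose, limit read from the data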;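 note: plate controls were DMSO wells with completed reaction for no effect and substrate without enzyme for full effect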
* marks the source's active call; other numbers are inactive results; . = not tested or not shown. A selection: hits, their analogues and other compounds. The true share with any hit is near 3%.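 Rule for the calls, unless noted: active = mean inhibition above about 50% in the one-dose retest (limit read from the data); inactive = the rest.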

SMILES	SENP6 block	SENP8 block-1	Apaf-1 inh	UBC13 inh	SENP7 block	SENP8 block-2	SENP8 confirm	SENP6 confirm	SENP7 confirm	Casp3 select	SENP luc ctr
O=C(Nc1ccc(N2CCN(C(=O)c3ccc(Cl)cc3)CC2)cc1)c1ccc2c(c1)OCCO2	-11	-9	9	-3	0	8	.	.	.	.	.
Nc1cccc(C(=O)Nc2ccc3nc(-c4cccnc4)[nH]c3c2)c1	-10	2	-11	10	5	-99	.	.	.	.	.
O=C(c1cc(-c2cccc(O)c2)on1)N1CCOCC1	63*	26	-6	4	47	15	48	42	70*	78*	59*
CC(=O)Oc1ccc(Cn2c(C)c(C(=O)NC3CC3)sc2=O)cc1	.	.	.	.	.	5	.	.	.	.	.
C[C@@H]1O[C@H](C2CCCC2)Cc2[nH]c(=S)[nH]c(=O)c21	.	.	.	.	.	15	.	.	.	.	.
COc1cc2c(cc1OC)/C(=C/C(C)=O)OC2	.	.	.	.	.	8	.	.	.	.	.
CC(C)(C)c1ccc(C(=O)O/N=C(\N)c2ccccn2)cc1	97*	94*	19	-1	98*	14	86*	98*	102*	95*	76*
COc1ccc(NC(=O)c2ccc3c(c2)OCO3)cc1Cl	80*	83*	-3	23	93*	17	5	88*	99*	88*	12
CCN1CCc2c(sc(NC(=S)NC(=O)c3ccccc3)c2C#N)C1	56*	14	5	-17	46	-47	28	27	34	44	18
CC(C)(C)C(=O)OCc1nc(-c2ccc3c(c2)OCCO3)cs1	89*	86*	20	3	88*	14	90*	90*	71*	77*	59*
O=C(c1cc(-c2ccccc2Cl)on1)N1CCCC1	72*	57*	7	4	63*	9	9	64*	90*	78*	66*
CCCCCNC(=O)C(CCc1ccccc1)n1c(=O)c(-c2ccccc2)nc2ccccc21 (stereo not given)	.	.	.	.	.	-332	.	.	.	.	.
Oc1ccccc1Nc1ncnc2c1oc1ccccc12	-21	2	0	6	-4	-58	.	.	.	.	.
COc1cc(/C=C/c2noc(-c3ccccc3O)n2)cc(OC)c1OC	-24	-16	1	12	-4	-433	.	.	.	.	.
OCc1cccc(-c2csc(C(O)c3ccccc3)n2)c1 (stereo not given)	.	.	.	.	.	13	.	.	.	.	.
C[C@@H]1CCCCO[C@H](CN(C)Cc2ccc3c(c2)OCO3)[C@@H](C)CN([C@H](C)CO)C(=O)c2cc(NC(=O)c3ccccc3)ccc2O1	.	.	.	.	.	-5	.	.	.	.	.
O=C(NCCc1ccccc1F)c1ccc2c(c1)OCCO2	92*	80*	2	6	89*	-3	89*	89*	98*	94*	89*
COc1ccc(N=Nc2ccc(CO)cc2)cc1	51*	40	3	-9	66*	29	61*	58*	83*	60*	47
COc1ccc(NC(=O)n2ncc3c(C)cccc32)cc1	74*	72*	12	8	61*	33	84*	83*	95*	63*	73*
O=C(N/N=C/c1cccnc1)c1ccc2ccccc2c1O	5	-3	-2	-14	-2	-229	.	.	.	.	.
O=C(Nc1nnc(S(=O)(=O)N2CCCC2)s1)c1cccc([N+](=O)[O-])c1	52*	34	-4	-2	20	2	10	30	6	26	2
COc1cc(/C=N/N2CCOCC2)ccc1OC(=O)c1ccco1	60*	40	3	0	70*	-2	60*	57*	88*	67*	77*
O=C1c2ccccc2S(=O)(=O)c2cc(N3CCN(c4ccccc4)CC3)ccc21	-6	0	14	-25	4	.	.	.	.	.	.

Screening data from PubChem.
